Tests used:
Estrogen receptor beta = Estrogen receptor beta (Homo sapiens, UniProt Q92731); assay: In vitro concentration required to inhibit [3H]estradiol binding to human estrogen receptor beta expressed in 293T cells; assay type: cell-based
Procedure, shortened: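 Increasing competitor concentrations from DMSO stocks. Incubated 16 h at 4 °C. Dextran-coated charcoal for 15 min at room temperature, then centrifuged. Supernatant counted by scintillation. Means of ≥3 experiments.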

Estrogen receptor = target: T1, Estrogen receptor (Homo sapiens, UniProt P03372); assay: In vitro concentration required to inhibit [3H]estradiol binding to human estrogen receptor alpha expressed in 293T cells; assay type: cell-based
T1 sequence (P03372 whole entry): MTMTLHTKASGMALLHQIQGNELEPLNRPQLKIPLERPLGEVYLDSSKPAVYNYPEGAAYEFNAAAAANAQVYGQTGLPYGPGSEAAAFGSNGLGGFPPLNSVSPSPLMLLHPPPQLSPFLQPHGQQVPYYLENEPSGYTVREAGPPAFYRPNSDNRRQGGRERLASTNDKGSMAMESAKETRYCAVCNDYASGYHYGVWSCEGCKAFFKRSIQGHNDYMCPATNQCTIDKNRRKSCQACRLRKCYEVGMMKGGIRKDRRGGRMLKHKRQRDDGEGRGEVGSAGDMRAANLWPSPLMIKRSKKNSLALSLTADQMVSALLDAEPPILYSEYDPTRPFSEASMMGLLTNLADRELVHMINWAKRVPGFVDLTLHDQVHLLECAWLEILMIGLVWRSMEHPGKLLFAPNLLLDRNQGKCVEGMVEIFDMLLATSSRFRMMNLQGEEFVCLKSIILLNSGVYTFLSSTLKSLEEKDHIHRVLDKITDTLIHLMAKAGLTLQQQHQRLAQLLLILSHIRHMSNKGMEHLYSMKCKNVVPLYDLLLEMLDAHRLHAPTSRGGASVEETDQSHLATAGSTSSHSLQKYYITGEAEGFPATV

MCF7 [1] = assay: Percent inhibition of antagonistic activity in MCF-7 cell lines derived from breast tumors that predominantly express ER-alpha; assay type: functional, Homo sapiens
MCF7 [2] = assay: Inhibitory concentration required for antagonistic activity in MCF-7 cell lines derived from breast tumors that predominantly express ER-alpha; assay type: functional, cell-based; settings: Homo sapiens
MCF7 [3] = assay: Effective concentration required for agonistic activity in MCF-7 cell lines derived from breast tumors that predominantly express ER-alpha; assay type: functional, cell-based; settings: Homo sapiens
Procedure, shortened: (§1)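 MCF7 cells plated at 6000/well in IMDM with 5% FBS and attached overnight. Steroid-depleted over 48 h with two changes of medium containing 5% charcoal-dextran stripped FBS. Compounds given as log dilutions from 10^-13 to 10^-6 M in 0.1% DMSO, 8 replicate wells each. Medium and compound renewed at day 4. DNA content measured by Hoechst 33258 after 7 days total exposure.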

MCF7 [4] = assay: Percent agonistic activity in MCF-7 cell lines derived from breast tumors that predominantly express ER-alpha; assay type: functional, Homo sapiens; procedure, shortened: as §1

Chain of Estrogen receptor beta (Q92731 whole entry): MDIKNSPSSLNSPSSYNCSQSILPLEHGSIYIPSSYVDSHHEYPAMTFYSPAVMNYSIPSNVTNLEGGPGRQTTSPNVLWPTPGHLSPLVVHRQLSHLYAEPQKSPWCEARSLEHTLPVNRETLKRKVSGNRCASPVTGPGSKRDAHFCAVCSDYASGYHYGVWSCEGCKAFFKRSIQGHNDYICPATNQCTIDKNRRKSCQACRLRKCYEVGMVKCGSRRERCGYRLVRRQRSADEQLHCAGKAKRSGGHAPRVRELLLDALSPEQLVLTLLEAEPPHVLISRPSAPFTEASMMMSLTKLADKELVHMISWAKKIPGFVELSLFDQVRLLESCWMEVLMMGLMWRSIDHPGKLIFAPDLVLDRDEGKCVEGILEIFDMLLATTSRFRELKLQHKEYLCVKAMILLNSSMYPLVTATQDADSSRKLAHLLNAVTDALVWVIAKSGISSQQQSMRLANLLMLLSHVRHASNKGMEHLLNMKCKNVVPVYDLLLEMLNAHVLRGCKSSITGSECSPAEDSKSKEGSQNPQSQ

Row | SMILES | IC50 (Estrogen receptor beta) | IC50 (Estrogen receptor) | Inhibition (MCF7 [1]) | IC50 (MCF7 [2]) | EC50 (MCF7 [3]) | Activity (MCF7 [4])
1 | O=C(N1CCc2cc(O)ccc2C1c1ccc(Br)cc1)C(F)(F)F (stereo unspecified) | 22 nM | 165 nM |  |  |  | 
2 | Oc1ccc2c(c1)CCN(c1ccccc1)C2Cc1ccccc1 (stereo unspecified) | 66.4 nM | 6.7 nM |  |  |  | 
3 | Oc1ccc2c(c1)CCN(c1ccccc1)C2c1ccc(OCCN2CCCC2)cc1 (stereo unspecified) | 22.2 nM | 11.5 nM |  |  |  | 
4 | O=C(c1ccccc1)N1CCc2cc(O)ccc2C1c1ccc(OCCN2CCCC2)cc1 (stereo unspecified) | 2250 nM | 562 nM |  |  |  | 
5 | O=S(=O)(c1ccc2ccccc2c1)N1CCc2cc(O)ccc2C1c1ccc(OCCN2CCCC2)cc1 (stereo unspecified) | 1080 nM | 112 nM |  |  |  | 
6 | Oc1ccc2c(c1)CCN(c1ccccc1)C2c1cccs1 (stereo unspecified) | 26.3 nM | 50 nM |  |  |  | 
7 | O=C(N1CCc2cc(O)ccc2C1c1ccccc1)C(F)(F)F (stereo unspecified) | 27.4 nM | 235 nM |  |  |  | 
8 | O=C(N1CCc2cc(O)ccc2[C@@H]1c1ccc(O)cc1)C(F)(F)F | > 3200 nM | > 3200 nM |  |  |  | 
9 | Cc1ccc(S(=O)(=O)N2CCc3cc(O)ccc3C2c2ccc(OCCN3CCCC3)cc2)cc1 (stereo unspecified) | 71.2 nM | 24.8 nM | 66% | 29.8 nM |  | 
10 | Oc1ccc2c(c1)CCN(c1ccccc1)C2C1CCCCC1 (stereo unspecified) | 99 nM | 29.8 nM |  |  | 11.1 nM | 93%
11 | O=S(=O)(c1ccccc1)N1CCc2cc(O)ccc2C1c1ccc(OCCN2CCCC2)cc1 (stereo unspecified) | 18.5 nM | 5.2 nM |  |  |  | 
12 | O=S(=O)(c1ccccc1)N1Cc2cc(O)ccc2C(c2ccc(O)cc2)C1 (stereo unspecified) | 41.7 nM | 120 nM |  |  |  | 
13 | O=C(N1CCc2cc(O)ccc2C1c1ccc(OCCN2CCCC2)cc1)C(F)(F)F (stereo unspecified) | 93.3 nM | 28.7 nM | 83% | 86.6 nM |  | 
14 | Oc1ccc2c(c1)CCN(c1ccccc1)C2CC1CCCCC1 (stereo unspecified) | 295 nM | 53.1 nM |  |  |  | 
15 | CC(C)C1c2ccc(O)cc2CCN1c1ccccc1 (stereo unspecified) | 180 nM | 42.7 nM |  |  |  | 
16 | Oc1ccc2c(c1)CCN(c1ccccc1)C2c1ccccc1 (stereo unspecified) | 48.8 nM | 30.7 nM |  |  |  | 
17 | O=C(N1CCc2cc(O)ccc2C1c1cccs1)C(F)(F)F (stereo unspecified) | 63.5 nM | 385 nM |  |  |  | 
18 | CCCc1ccc(S(=O)(=O)N2CCc3cc(O)ccc3C2c2ccc(OCCN3CCCC3)cc2)cc1 (stereo unspecified) | 133 nM | 29.4 nM |  |  |  | 
19 | Oc1ccc2c(c1)CCN(Cc1ccc3c(c1)OCO3)C2c1ccc(OCCN2CCCC2)cc1 (stereo unspecified) | 220 nM | 9.2 nM |  |  |  | 
20 | O=C(c1ccccc1)N1Cc2cc(O)ccc2C(c2ccc(O)cc2)C1 (stereo unspecified) | 27.9 nM | 160 nM |  |  |  | 
21 | O=S(=O)(c1cccc2ccccc12)N1CCc2cc(O)ccc2C1c1ccc(OCCN2CCCC2)cc1 (stereo unspecified) | 21.3 nM | 5.6 nM | 96% | 51.3 nM |  | 
22 | O=C(N1Cc2cc(O)ccc2C(c2ccc(O)cc2)C1)C(F)(F)F (stereo unspecified) | 11.4 nM | 123 nM |  |  |  | 
23 | O=C(N1CCc2cc(O)ccc2[C@H]1c1ccc(O)cc1)C(F)(F)F | 8.9 nM | 53.6 nM |  |  |  | 
24 | CN(C)C(=O)/C=C/c1ccc(N2CCc3cc(O)ccc3C2c2ccccc2)cc1 (stereo unspecified) | 8.7 nM | 8 nM |  |  |  | 
25 | O=C(/C=C/c1ccc(N2CCc3cc(O)ccc3C2c2ccccc2)cc1)N1CCOCC1 (stereo unspecified) | 4.8 nM | 5.9 nM |  |  |  | 
26 | O=S(=O)(c1cccc2ccccc12)N1Cc2cc(O)ccc2C(c2ccc(O)cc2)C1 (stereo unspecified) | 10.7 nM | 28 nM |  |  |  | 
27 | Oc1ccc(C2CN(Cc3ccccc3)Cc3cc(O)ccc32)cc1 (stereo unspecified) | 13.1 nM | 20.1 nM |  |  |  | 
28 | CCOC(=O)N1CCc2cc(O)ccc2C1c1ccc(OCCN2CCCC2)cc1 (stereo unspecified) | 293 nM | 44.3 nM |  |  |  | 
29 | Oc1ccc2c(c1)CCN(Cc1ccccc1)C2c1ccc(OCCN2CCCC2)cc1 (stereo unspecified) | 42.2 nM | 4.7 nM |  |  |  | 
